Converted amounts (≈) assume the structure as drawn.
Legend:
[1] = Ratio of peak drug level in albino guinea pig cage fluid at 12.5 mg/kg, ip to MIC for Staphylococcus aureus ATCC 29213; assay type: functional; settings: route intraperitoneal
How it was run: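 The peak cage-fluid concentration after a single ip dose was divided by the MIC. MIC was determined by macrotube dilution in cation-adjusted Mueller-Hinton broth with an inoculum of 5 × 10^5 CFU/ml, read visually as the lowest concentration with no growth. Tests were run in triplicate and the median reported.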

[2] = Cmax in albino guinea pig cage fluid at 12.5 mg/kg, ip administered as single dose; assay type: ADME, organism-based, Cavia porcellus, Interstitial fluid; parameters: dose 12.5 mg/kg, route intraperitoneal
How it was run: (§1)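 Noninfected guinea pigs with subcutaneous tissue cages received ip dosing, either a single dose or every 12 h for 4 days (multiple-dose values taken on day 4). Cage fluid was aspirated over 12 h, mixed with EDTA, centrifuged and stored at −20°C. Drug levels were measured by agar diffusion bioassay. Cmin was taken 12 h after dosing. Values are means ± SD from 12 aspirates.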

[3] = Cmax in albino guinea pig cage fluid at 3 mg/kg, ip administered as single dose; assay type: ADME, organism-based, Cavia porcellus, Interstitial fluid; parameters: dose 3 mg/kg, route intraperitoneal
How it was run: (§2)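 Noninfected cage-bearing guinea pigs given one ip dose. Cage fluid aspirated over 12 h, mixed with EDTA and centrifuged. Levels measured in triplicate by agar diffusion bioassay with S. pneumoniae ATCC 49619 indicator (detection limit 0.0005 μg/ml). Cmin taken 12 h post-dose; means ± SD from 12 aspirates.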

[4] = Cmin in albino guinea pig cage fluid at 12.5 mg/kg, ip administered as single dose measured after 12 hrs; assay type: ADME, organism-based, Cavia porcellus; parameters: dose 12.5 mg/kg, route intraperitoneal; settings: read-out: Cmin; how it was run: as §1
[5] = Cmin in albino guinea pig cage fluid at 3 mg/kg, ip administered as single dose measured after 12 hrs; assay type: ADME, organism-based, Cavia porcellus; parameters: dose 3 mg/kg, route intraperitoneal; settings: read-out: Cmin; how it was run: as §2
[6] = test system: Staphylococcus aureus; test: Antibacterial activity against Staphylococcus aureus ATCC 29213 infected albino guinea pig tissue-cage infection model assessed as bacterial count at 12 mg/kg, ip administered every 12 hrs for 4 days measured during treatment period; assay type: functional; settings: route intraperitoneal
How it was run: (§3)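 Male albino guinea pigs (640–800 g) carrying four subcutaneous Teflon tissue cages; cages inoculated with 2 × 10^4 CFU S. aureus. Drug given ip in saline (5 ml total) every 12 h for 4 days, starting 24 h post-infection. Cage-fluid log10 CFU/ml measured on day 1 (baseline), day 4 before last dose (during treatment), and day 9 (5 days after treatment). ≥12 cages (3 animals) per regimen; mean reported.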

[7] = test system: Staphylococcus aureus; test: Antibacterial activity against Staphylococcus aureus ATCC 29213 infected albino guinea pig tissue-cage infection model assessed as bacterial count at 12 mg/kg, ip administered every 12 hrs for 4 days measured after treatment period; assay type: functional; settings: route intraperitoneal; how it was run: as §3
[8] = test system: Staphylococcus aureus; test: Antibacterial activity against Staphylococcus aureus ATCC 29213 infected albino guinea pig tissue-cage infection model assessed as infection cure rate at 12.5 mg/kg, ip administered every 12 hrs for 4 days; assay type: functional; settings: route intraperitoneal
How it was run: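 Guinea pig tissue-cage S. aureus infection (2 × 10^4 CFU per cage), treated ip every 12 h for 4 days, starting 24 h after inoculation. Cages were explanted 5 days after treatment ended, vortexed in 10 ml TSB and incubated at 37°C. After 24 h, 50 μl was plated on sheep blood agar. Cure rate is the fraction of cages with no growth; at least 12 cages per regimen.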

[9] = test system: Staphylococcus aureus; test: Antibacterial activity against Staphylococcus aureus ATCC 29213 infected albino guinea pig tissue-cage infection model assessed as infection cure rate at 3 mg/kg, ip administered every 12 hrs for 4 days; assay type: functional; settings: route intraperitoneal
How it was run: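 Guinea pig subcutaneous Teflon tissue-cage model infected with 2 × 10^4 CFU S. aureus. Drug given ip every 12 h for 4 days from 24 h post-infection. Cages removed on day 9, vortexed in 10 ml TSB, incubated 24 h at 37°C and plated on sheep blood agar. Cure rate = fraction of cages with no growth; ≥12 cages per regimen.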

[10] = Cmax in albino guinea pig cage fluid at 12.5 mg/kg, ip administered every 12 hrs for 4 days; assay type: ADME, organism-based, Cavia porcellus, Interstitial fluid; parameters: dose 12.5 mg/kg, route intraperitoneal; how it was run: as §1
[11] = test system: Staphylococcus aureus; test: Antibacterial activity against Staphylococcus aureus ATCC 29213 by macrotube dilution method; assay type: functional
How it was run: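 S. aureus from overnight culture, inoculum 5 × 10^5 CFU/ml, in cation-adjusted Mueller-Hinton broth; twofold? no—serial drug dilutions (tips changed each dilution) per CLSI macrotube method. MIC = lowest concentration with no visible growth. Run in triplicate, median reported.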

[12] = test system: Staphylococcus aureus; test: Antibacterial activity against Staphylococcus aureus ATCC 29213 assessed as logarithmic-growth-phase minimal bactericidal concentration after 24 hrs by macrotube dilution method; assay type: functional; settings: ATCC 29213, 24 h
How it was run: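 MBClog: cation-adjusted Mueller-Hinton broth, macrotube dilution, inoculum 5 × 10^5 CFU/ml taken from overnight culture; lowest concentration cutting initial count by >99.9% (3 log10 CFU/ml) after 24 h incubation. Run in triplicate, median reported.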

[13] = test system: Staphylococcus aureus; test: Antibacterial activity against Staphylococcus aureus ATCC 29213 assessed as stationary-growth-phase minimal bactericidal concentration after 24 hrs by macrotube dilution method; assay type: functional; settings: ATCC 29213, 24 h
[14] = test system: Staphylococcus aureus; test: Ratio of MBC for Staphylococcus aureus ATCC 29213 during stationary-growth phase to logarithmic-growth phase
[15] = Ratio of peak drug level in albino guinea pig cage fluid at 12.5 mg/kg, ip to MBC for Staphylococcus aureus ATCC 29213 during stationary-growth phase; settings: route intraperitoneal
[16] = Cmin in albino guinea pig cage fluid at 5 mg/kg, ip administered as single dose measured after 12 hrs; assay type: ADME, organism-based, Cavia porcellus; parameters: dose 5 mg/kg, route intraperitoneal; settings: read-out: Cmin
How it was run: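 Single ip dose to noninfected cage-bearing guinea pigs. Cage fluid EDTA-treated and centrifuged, then assayed with E. coli V6311/65 bioassay (detection limit 0.01 μg/ml). Trough measured 12 h after dosing; means ± SD from 12 aspirates.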

[17] = in vivo; settings: guinea pig, cage fluid, ip, 5 mg/kg
[18] = test system: Staphylococcus aureus; test: Antibacterial activity against Staphylococcus aureus ATCC 29213 infected albino guinea pig tissue-cage infection model assessed as bacterial count at 12.5 mg/kg, ip administered every 12 hrs after 4 days; assay type: functional; settings: route intraperitoneal
How it was run: (§4)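 Male albino guinea pigs (640 to 800 g) carried four subcutaneous perforated Teflon cages. After two weeks, sterility was confirmed and each cage was inoculated percutaneously with 2 × 10^4 CFU S. aureus in 200 μl. Treatment began 24 h later: ip every 12 h for 4 days (8 doses). Quantitative cage-fluid cultures were taken on day 1, before the last dose (day 4) and 5 days after treatment (day 9). At least 12 cages (3 animals) per regimen.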

[19] = test system: Staphylococcus aureus; test: Antibacterial activity against Staphylococcus aureus ATCC 29213 infected albino guinea pig tissue-cage infection model assessed as bacterial count at 12.5 mg/kg, ip administered every 12 hrs after 5 days; assay type: functional; settings: route intraperitoneal; how it was run: as §4

Cmax [2] [ng/mL] | Cmax [3] [ng/mL] | concentration at 12 h [5] [ng/mL] | SMILES | Ratio [1] | concentration at 12 h [4] [ng/mL] | log10CFU/ml [6] | log10CFU/ml [7] | Activity [8] [%] | Activity [9] [%] | Cmax [10] [ng/mL] | MIC [11] [µg/mL] | MBC [12] [µg/mL] | MBC [13] [µg/mL] | Ratio [14] | Ratio [15] | concentration at 12 h [16] [ng/mL] | Cmax [17] [ng/mL] | log10CFU/ml [18] | log10CFU/ml [19]
1130 | 110 | 40 | CO[C@H]1/C=C/O[C@@]2(C)Oc3c(C)c(O)c4c(=O)c(c5oc6cc(N7CCN(C)CC7)cc(O)c6nc-5c4c3C2=O)NC(=O)/C(C)=C\C=C\[C@H](C)[C@H](O)[C@@H](C)[C@@H](O)[C@@H](C)[C@H](O)[C@@H]1C | 1130 | 140 | 3.24 | 1.57 | 58 | 8 | 820 | 0.001 (≈ 0.00117 µM) | 0.008 (≈ 0.00934 µM) | 0.25 (≈ 0.292 µM) | 31.3 | 4.52 | – | – | – | –
– | – | – | C[C@H]1COc2c(N3CCN(C)CC3)c(F)cc3c(=O)c(C(=O)O)cn1c23.C[C@H]1COc2c(N3CCN(C)CC3)c(F)cc3c(=O)c(C(=O)O)cn1c23.O [LEVOFLOXACIN] | – | – | – | – | – | – | – | 0.16 | 0.32 | 40 | 125 | – | 10 | 970 | – | –
– | – | – | CO[C@H]1/C=C/O[C@@]2(C)Oc3c(C)c(O)c4c(O)c(c(/C=N/N5CCN(C)CC5)c(O)c4c3C2=O)NC(=O)/C(C)=C\C=C\[C@H](C)[C@H](O)[C@@H](C)[C@@H](O)[C@@H](C)[C@H](OC(C)=O)[C@@H]1C [RIFAMPIN] | – | 140 | – | – | 46 | – | 610 | 0.016 (≈ 0.0194 µM) | 0.8 (≈ 0.972 µM) | 3.6 (≈ 4.37 µM) | – | – | – | – | 3.68 | 1.43
